Only some compounds are listed: those with a hit (about 3.5% of all), similar ones and a draw of the others.
RGS4 pot = RGS4 potentiation or activation. 310,000 compounds, 0.92% hits. HEK293 M3R/inducible RGS4, carbachol calcium flux Fluo4; active compounds read low. B-score at 10 µM;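 active means B-score of the integrated calcium signal more than 4 SD below the library mean, with starting fluorescence not abnormally high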;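 further: negative B-score means reduced calcium response which marks RGS4 activation or potentiation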
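Detection: kinetic calcium fluorescence imaging with Fluo4-AM dye, 2 µM / Material: HEK293 cells with stable M3R and inducible RGS4 / Schedule: recording 10 s baseline at 1 Hz, 100 s post-agonist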
MrgX1 ag = activates human MrgX1 receptor signaling; B-score at 10 µM; MrgX1-HEK293 cells, Fluo-4 calcium fluorescence, agonist mode; active compounds read high; 310,000 compounds, 0.44% hits;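 active means calcium response B-score plate-corrected fluorescence ratio at least 3 library SD, with starting fluorescence B-score inside 5 SD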
Target sequence (Q96LB2 whole entry, looked up): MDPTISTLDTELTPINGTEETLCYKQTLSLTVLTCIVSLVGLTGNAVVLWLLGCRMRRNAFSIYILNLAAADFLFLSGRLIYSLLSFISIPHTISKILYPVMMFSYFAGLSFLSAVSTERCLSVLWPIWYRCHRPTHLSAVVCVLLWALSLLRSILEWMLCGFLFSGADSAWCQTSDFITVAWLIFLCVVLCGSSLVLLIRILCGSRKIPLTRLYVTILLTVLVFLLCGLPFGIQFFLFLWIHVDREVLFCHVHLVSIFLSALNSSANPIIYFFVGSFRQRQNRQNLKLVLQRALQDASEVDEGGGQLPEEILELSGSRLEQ
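times = overnight plating, then 30 min 37 °C plus 30 min room-temperature dye loading | assay system = stable human MrgX1 HEK293 cell line | input = fifteen thousand cells per well | signal = kinetic calcium dye fluorescence, Fluo-4 NW | dosing = compound delivered in addition one of three | read-out = B-scored fluorescence response ratio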
MrgX1 allo act = allosterically activates human MrgX1 receptor signaling; B-score at 10 µM; MrgX1-HEK293, Fluo-4 calcium flux, FDSS; active compounds read high; 310,000 compounds, 0.63% hits; AID 588675;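 active means plate-corrected calcium response at least 3 library SD above typical, normal starting fluorescence, not activating the receptor alone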;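 further: compound read alongside a low EC10 to EC30 dose of BAM8-22 agonist; peak minus trough fluorescence over baseline measured at the second addition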
MrgX1 antag = blocks BAM8-22 activation of human MrgX1 receptor. Q96LB2. MRGX1-HEK293 calcium flux, Fluo-4, BAM8-22 antagonism; active compounds read low. 310,000 compounds, 1.3% hits. B-score at 10 µM. AID 588676;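 active means calcium-response B-score plate-corrected more than 3 library SD below zero, starting fluorescence within 5 deviations, no agonist response on first addition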;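 further: peak minus trough fluorescence over baseline after final BAM8-22 challenge near maximal dose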
RGS4 block = inhibitors of human RGS4 | P49798 | HEK293 M3R/RGS4 inducible, Fluo-4 calcium flux; active compounds read high; triggered by carbachol at its EC20 | B-score at 10 µM | 310,000 compounds, 0.45% hits | AID 463165;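 active means B-score, a plate-corrected calcium signal, over three deviations above library mean, with baseline fluorescence within five deviations of library mean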;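 further: RGS4 expression induced by doxycycline in cells with stable M3 receptor; B-score is computed from the integrated fluorescence ratio over baseline after carbachol; higher B-score means a larger calcium signal and so more RGS4 inhibition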
Target sequence (P49798 whole entry, looked up): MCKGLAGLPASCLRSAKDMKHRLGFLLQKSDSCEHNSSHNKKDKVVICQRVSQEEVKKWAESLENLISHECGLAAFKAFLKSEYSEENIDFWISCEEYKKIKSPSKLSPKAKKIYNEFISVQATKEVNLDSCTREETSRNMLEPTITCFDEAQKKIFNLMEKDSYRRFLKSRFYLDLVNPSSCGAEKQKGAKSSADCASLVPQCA
RGS4 activ val = RGS4 activation, validation assay | shares compounds with RGS4 pot | HEK293 M3R/RGS4 inducible, carbachol calcium flux Fluo4 | inhibition, % at 10 µM | 1,100 compounds, 89% hits | AID 602282;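 active means inhibition above 3 SD of the buffer control wells, cut at about 41% in these data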;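 further: signal is the integrated peak-minus-minimum Fluo4 fluorescence over baseline ratio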
M3R Ca counter = counter-screen for RGS4 activators: effect in non-induced cells. HEK293 M3R non-induced RGS4, Fluo4 calcium flux; after carbachol challenge at its EC90. 1,100 compounds, 82% hits. inhibition, % at 10 µM. shares compounds with RGS4 pot;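 active means inhibition exceeding 3 SD of buffer-only control wells, cut at about 26% in these data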;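 further: percent drop in integrated peak-minus-baseline over baseline Fluo4 ratio after carbachol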
The depositor's hits bear a star; i = inactive; nt = no result shown.

SMILES | RGS4 pot | MrgX1 ag | MrgX1 allo act | MrgX1 antag | RGS4 block | RGS4 activ val | M3R Ca counter
Cc1cccnc1NC(=O)C(C)N1C(=O)c2ccccc2C1=O (stereo unspecified) | i | i | i | i | i | nt | nt
Cc1ccc(S(=O)(=O)c2ccc(Oc3cccc(C)c3)cc2)cc1 | -8.1* | i | i | i | i | 68* | 30*
CCCc1nnc(NC(=O)CCC(=O)N2CCCCC2CC)s1 (stereo unspecified) | -7.8* | i | i | i | i | 0 | 0
COC(=O)c1cc2occc2n1Cc1nc(-c2cccc(Cl)c2)oc1C | -8.9* | i | i | i | i | 94* | 83*
COc1ccc(/C=C/C(=O)CC(O)(c2ccccc2)C(F)(F)F)cc1 (stereo unspecified) | i | i | i | i | i | nt | nt
CC1Cc2ccccc2N1C(=O)COC(=O)c1c2c(nc3ccccc13)CCCCC2 (stereo unspecified) | -9* | i | i | i | i | 88* | 84*
O=C(/C=C/c1cccc([N+](=O)[O-])c1)N1CCN(c2ccccn2)CC1 | i | i | i | i | i | nt | nt
O=C(Nc1nnc(-c2ccc3c(c2)CCCC3)o1)c1ccccc1Cl | i | i | i | i | i | nt | nt
CCOc1cc(NC(=O)C(C)C)c(OCC)cc1NC(=O)Nc1ccccc1 | i | i | i | i | i | nt | nt
CCc1cccc(C)c1NC(=O)c1ccc2c(c1)CCN2S(C)(=O)=O | i | i | i | i | i | nt | nt
CCN(CC)S(=O)(=O)c1ccc(N2CCc3ccccc3C2)nc1 | -10* | i | i | i | i | 60* | 84*
CN1CCN(C(=O)C2CCN(c3ncc(C(F)(F)F)cc3Cl)CC2)CC1 | -12* | i | i | i | i | 86* | 41*
C=C(C)COc1ccc(-c2[nH]ncc2Oc2ccccc2OCC)c(O)c1 | -7.7* | i | i | i | i | 91* | 92*
Cc1ccccc1NC(=O)C1CCCN(S(=O)(=O)c2cnc[nH]2)C1 (stereo unspecified) | i | i | i | i | i | nt | nt
Cc1ccn2c(=O)c(NC(=O)c3ccc(Br)o3)c(C)nc2c1 | i | i | i | i | i | nt | nt
Oc1ccc(-c2nc3ccccc3s2)c(O)c1 | -7.9* | i | i | i | i | 0 | 0
O=[N+]([O-])c1cccc(C2CC(c3ccccc3)=NN2c2ccccc2)c1 (stereo unspecified) | i | i | i | -7.6* | i | nt | nt
Cc1ccc(NC(=O)[C@@H]2CCC(=O)N2C2OC(=O)c3ccccc32)cc1Cl (stereo partly specified) | i | i | i | i | i | nt | nt
COc1ccc(-c2cc(-c3nnc(COC(=O)c4ccc(O)cc4)o3)c3ccccc3n2)cc1OC | -7.7* | i | i | i | i | 62* | 0
O=C1C(NS(=O)(=O)c2cccs2)=C(N2CCN(Cc3ccccc3)CC2)C(=O)c2ccccc21 | -8.1* | i | i | i | i | 63* | 0
Cc1cccc(OCc2nc(C#N)c(N3CCCC3)o2)c1 | i | i | i | i | i | nt | nt
CCOC(=O)c1cc(C)nc(N2CCCCC2)c1C#N | -11* | i | i | i | i | 0 | 0
OCCCCNCc1ccc(OCc2ccccc2)cc1 | -7.8* | i | i | i | i | 60* | 84*
COc1ccc(-c2cn[nH]c2-c2ccc(OCc3ccccc3)cc2O)cc1 | -9.7* | i | i | i | i | 0 | 0
Cc1cccc(NC(=O)C(CC(C)C)NC(=O)C2CCC(C)CC2)n1 (stereo unspecified) | i | i | i | i | i | nt | nt
SMILES | RGS4 pot | MrgX1 ag | MrgX1 allo act | MrgX1 antag | RGS4 block | RGS4 activ val | M3R Ca counter
CC1CN(S(=O)(=O)c2ccc(F)cc2)C(C)N1C(=O)N1CCOCC1 (stereo unspecified) | i | i | i | i | i | nt | nt
Nc1ncc(Br)cc1S(=O)(=O)NCCC(=O)N1CCN(c2ccccn2)CC1 | -8.7* | i | i | i | i | 75* | 84*
O=C(CCC(=O)N1CCN(c2ccc(O)cc2)CC1)c1ccc(Br)cc1 | i | i | i | i | i | nt | nt
CCN(CC)CCNC(=O)c1ccc(NC(=O)c2ccc(F)cc2F)cc1 | i | i | i | i | i | nt | nt
O=C1CCCN1S(=O)(=O)c1ccccc1 | -7.9* | i | i | i | i | 50* | 0
CCN(CC)N=Nc1ccc(S(=O)(=O)N2CCSC2C(=O)O)cc1 (stereo unspecified) | i | i | i | i | i | nt | nt
CCCCn1c(-c2csc(CC)c2)n[nH]c1=S | -8* | i | i | i | i | 88* | 55*
CCN1CCCC1CNCc1ccccc1OCc1ccc(F)cc1 (stereo unspecified) | -7.6* | i | i | i | i | 46* | 0
CCN(CC)CCn1c(=S)[nH]c2cc(C(=O)NCc3ccccc3Cl)ccc2c1=O | i | i | i | i | i | nt | nt
Cc1ccccc1C(=O)NCC(=O)Nc1ccc(C)c(S(=O)(=O)N2CCCCCC2)c1 | i | i | i | i | i | nt | nt
C=C(C)Cn1cnc2c(oc3nc4c(cc32)CCCC4)c1=O | i | i | i | i | i | nt | nt
O=C(COC(=O)/C=C/c1ccc(Cl)cc1Cl)NCc1ccco1 | i | i | i | i | i | nt | nt
O=C(NC1CCCCC1)C(c1ccccc1)N1CCCC1 (stereo unspecified) | -8.8* | i | i | i | i | 94* | 64*
CCOC(=O)c1c(-c2ccccc2)csc1NC(=O)c1nn(CC)cc1Br | -7.6* | i | i | i | i | 80* | 0
S=C(NCC1CCCCC1)Nc1ccc(Oc2ccccc2)cc1 | -7.6* | i | i | i | i | 93* | 60*
Cn1nc(C(F)(F)F)c2cc(NC(=O)OCc3ccc(F)cc3)sc21 | -7.9* | i | i | i | i | 74* | 84*
O=C(NCc1ccc2c(c1)OCO2)c1ccc2c(c1)N(Cc1c(F)cccc1Cl)C(=O)CS2 | -7.7* | i | i | i | i | 93* | 60*

Compound activity: PubChem, Johns Hopkins Ion Channel Center
